Laboratory results from ChEMBL document CHEMBL3259614, “Design, synthesis, and structure-activity relationship studies of novel fused heterocycles-linked triazoles with good activity and water solubility” (J Med Chem, 2014).
In brackets after ≈: the same amount, converted by molar mass.

Key:
Cryptococcus neoformans [1] = assay: Antimicrobial activity against Cryptococcus neoformans 32609 after 72 hrs by serial dilution method; format: functional; details: Cryptococcus neoformans, 32609, 72 h
Method in brief: (§1)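 Broth serial dilution MIC in 96-well plates following NCCLS/CLSI methods. Compounds were dissolved in DMSO and serially diluted in growth medium, with incubation at 35 °C. […] C. parapsilosis 22019 served as the quality-control strain in each assay.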

Aspergillus fumigatus = assay: Antimicrobial activity against Aspergillus fumigatus 7544 after 48 hrs by serial dilution method; format: functional; details: Aspergillus fumigatus, 7544, 48 h; method in brief: as §1
Candida albicans [2] = assay: Antimicrobial activity against fluconazole-resistant Candida albicans 100 after 24 hrs by serial dilution method; format: functional; details: Candida albicans, 100, 24 h
Method in brief: (§2)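 Broth serial-dilution MIC in 96-well plates following NCCLS guidance. Compounds were dissolved in DMSO and serially diluted in growth medium. Clinical isolates came from a hospital collection. […] C. parapsilosis ATCC 22019 served as the quality-control strain in each assay.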

Candida albicans [3] = assay: Ratio of fluconazole MIC to compound MIC for fluconazole-resistant Candida albicans 103 after 24 hrs by serial dilution method; format: functional
Cryptococcus neoformans [4] = assay: Ratio of ravuconazole MIC to compound MIC for Cryptococcus neoformans 32609 after 72 hrs by serial dilution method; format: functional
Nakaseomyces glabratus [5] = assay: Ratio of ravuconazole MIC to compound MIC for Candida glabrata 537 after 24 hrs by serial dilution method; format: functional
Nakaseomyces glabratus [6] = assay: Antimicrobial activity against Candida glabrata 537 after 24 hrs by serial dilution method; format: functional; details: Nakaseomyces glabratus, 537, 24 h; method in brief: as §1
Candida parapsilosis [7] = assay: Ratio of ravuconazole MIC to compound MIC for Candida parapsilosis 22019 after 24 hrs by serial dilution method; format: functional
Candida albicans [8] = assay: Antimicrobial activity against fluconazole-resistant Candida albicans J18 after 24 hrs by serial dilution method; format: functional; details: J18, 24 h; method in brief: as §2
Candida albicans [9] = assay: Ratio of fluconazole MIC to compound MIC for fluconazole-resistant Candida albicans J18 after 24 hrs by serial dilution method; format: functional
Candida albicans [10] = assay: Ratio of fluconazole MIC to compound MIC for fluconazole-resistant Candida albicans 100 after 24 hrs by serial dilution method; format: functional
Candida albicans [11] = assay: Antimicrobial activity against fluconazole-resistant Candida albicans J28 after 24 hrs by serial dilution method; format: functional; details: J28, 24 h; method in brief: as §2
Candida albicans [12] = assay: Antimicrobial activity against fluconazole-resistant Candida albicans J38 after 24 hrs by serial dilution method; format: functional; details: J38, 24 h; method in brief: as §2
Candida albicans [13] = assay: Antimicrobial activity against Candida albicans SC5314 after 24 hrs by serial dilution method; format: functional; details: SC5314, 24 h; method in brief: as §1
Candida albicans [14] = assay: Antimicrobial activity against Candida albicans Y0109 after 24 hrs by serial dilution method; format: functional; details: Y0109, 24 h; method in brief: as §1
Candida albicans [15] = assay: Antimicrobial activity against fluconazole-resistant Candida albicans 103 after 24 hrs by serial dilution method; format: functional; details: Candida albicans, 103, 24 h; method in brief: as §2
Nakaseomyces glabratus [16] = assay: Ratio of voriconazole MIC to compound MIC for Candida glabrata 537 after 24 hrs by serial dilution method; format: functional
Cryptococcus neoformans [17] = assay: Ratio of voriconazole MIC to compound MIC for Cryptococcus neoformans 32609 after 72 hrs by serial dilution method; format: functional
Candida parapsilosis [18] = assay: Antimicrobial activity against Candida parapsilosis 22019 after 24 hrs by serial dilution method; format: functional; details: Lodderomyces parapsilosis, 22019, 24 h; method in brief: as §1
Candida parapsilosis [19] = assay: Ratio of voriconazole MIC to compound MIC for Candida parapsilosis 22019 after 24 hrs by serial dilution method; format: functional
[20] = Aqueous solubility of the compound in hydrochloric acid solution at pH 1.2; format: physicochemical
Method in brief: (§3)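 Excess solid was stirred for 3 h in pH 1.2 hydrochloric acid or pH 7.4 phosphate buffer, then filtered through 0.45 μm. Absorbance at the UV maximum was compared with a methanol standard, C′ = A′C/A, with values reported in mg/mL. Determined at 30 °C; mean ± SD, n = 3.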

[21] = Aqueous solubility of the compound in phosphate buffer at pH 7.4; format: physicochemical; method in brief: as §3
[22] = Tmax in Sprague-Dawley rat at 10 mg/kg, po; format: ADME, organism-based; set-up: dose 10 mg/kg, route oral; details: in vivo
Method in brief: (§4)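 Male Sprague−Dawley rats (200−250 g), seven per group, dosed orally at 10 mg/kg or intravenously at 3 or 5 mg/kg in 5% DMSO + 5% Tween 80 in 90% saline. Serial retrobulbar blood samples were quantified by LC-MS. Parameters were derived from mean plasma concentrations by noncompartmental analysis. For the disulfate salt, values are based on the active free base measured.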

Candida albicans [23] = assay: Antimicrobial activity against fluconazole-resistant Candida albicans 103 infected in ICR mouse assessed as mean survival days at 1 mg/kg, po qd for 5 days starting 2 hrs post infection (reference value: 1.5 +/- 0.53 days); format: functional
Candida albicans [24] = assay: Antimicrobial activity against Candida albicans SC5314 infected in ICR mouse assessed as mean survival days at 10 mg/kg, po qd for 5 days starting 2 hrs post infection (reference value: 5.2 +/- 2.35 days starting 2 hrs post infection); format: functional
Candida albicans [25] = assay: Antimicrobial activity against Candida albicans SC5314 infected in ICR mouse assessed as mean survival days at 3.2 mg/kg, po qd for 5 days starting 2 hrs post infection (reference value: 5.2 +/- 2.35 days starting 2 hrs post infection); format: functional
Candida albicans [26] = assay: Antimicrobial activity against fluconazole-resistant Candida albicans 103 infected in ICR mouse assessed as mean survival days at 0.32 mg/kg, po qd for 5 days starting 2 hrs post infection (reference value: 1.5 +/- 0.53 days); format: functional
Candida albicans [27] = assay: Antimicrobial activity against Candida albicans SC5314 infected in ICR mouse assessed as mean survival days at 0.32 mg/kg, po qd for 5 days starting 2 hrs post infection (reference value: 5.2 +/- 2.35 days starting 2 hrs post infection); format: functional
[28] = Cmax in Sprague-Dawley rat at 10 mg/kg, po; format: ADME, organism-based; set-up: dose 10 mg/kg, route oral; details: in vivo; method in brief: as §4
[29] = Clearance in Sprague-Dawley rat at 3 mg/kg, iv; format: ADME, organism-based; set-up: dose 3 mg/kg, route intravenous; details: in vivo; method in brief: as §4
Candida albicans [30] = assay: Antimicrobial activity against fluconazole-resistant Candida albicans 103 infected in ICR mouse assessed as mean survival days at 10 mg/kg, po qd for 5 days starting 2 hrs post infection (reference value: 1.5 +/- 0.53 days); format: functional
[31] = biological target: Voltage-gated inwardly rectifying potassium channel KCNH2 (Homo sapiens, UniProt Q12809); assay: Inhibition of human ERG expressed in CHO cells by whole-cell patch clamp assay; format: cell-based
Candida albicans [32] = assay: Antimicrobial activity against fluconazole-resistant Candida albicans 103 infected in ICR mouse assessed as mean survival days at 3.2 mg/kg, po qd for 5 days starting 2 hrs post infection (reference value: 1.5 +/- 0.53 days); format: functional
[33] = AUC (0 to infinity) in Sprague-Dawley rat at 10 mg/kg, po; format: ADME, organism-based; set-up: time infinity, dose 10 mg/kg, route oral; details: plasma; method in brief: as §4
[34] = Elimination half life in Sprague-Dawley rat liver microsomes at 0.1 uM by LC/MS/MS analysis; format: ADME; details: read-out: beta t1/2
Method in brief: (§5)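 Male Sprague−Dawley rat liver microsomes (0.33 mg/mL protein) in 0.1 M Tris-HCl pH 7.4 with 5 mM MgCl₂ and 1 mM NADPH. Compound at a final 0.1 μM (0.01% DMSO, 0.005% BSA), incubated at 37 °C. Samples taken at 0, 7, 17, 30 and 60 min were quenched in methanol, and parent compound was measured by LC/MS/MS. t1/2 and Clint were then calculated.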

[35] = AUC (0 to infinity) in Sprague-Dawley rat at 3 mg/kg, iv; format: ADME, organism-based; set-up: time infinity, dose 3 mg/kg, route intravenous; details: plasma; method in brief: as §4
[36] = Half life in Sprague-Dawley rat at 3 mg/kg, iv; format: ADME, organism-based; set-up: dose 3 mg/kg, route intravenous; details: in vivo; method in brief: as §4
[37] = Oral bioavailability in Sprague-Dawley rat at 10 mg/kg; format: ADME, organism-based; details: in vivo; method in brief: as §4
[38] = Intrinsic clearance in Sprague-Dawley rat liver microsomes assessed per mg protein at 0.1 uM by LC/MS/MS analysis; format: ADME; method in brief: as §5
[39] = Half life in Sprague-Dawley rat at 10 mg/kg, po; format: ADME, organism-based; set-up: dose 10 mg/kg, route oral; details: in vivo; method in brief: as §4
Candida albicans [40] = assay: Antimicrobial activity against Candida albicans SC5314 infected in ICR mouse assessed as mean survival days at 1 mg/kg, po qd for 5 days starting 2 hrs post infection (reference value: 5.2 +/- 2.35 days starting 2 hrs post infection); format: functional

Sequence of Voltage-gated inwardly rectifying potassium channel KCNH2 (Q12809 whole entry): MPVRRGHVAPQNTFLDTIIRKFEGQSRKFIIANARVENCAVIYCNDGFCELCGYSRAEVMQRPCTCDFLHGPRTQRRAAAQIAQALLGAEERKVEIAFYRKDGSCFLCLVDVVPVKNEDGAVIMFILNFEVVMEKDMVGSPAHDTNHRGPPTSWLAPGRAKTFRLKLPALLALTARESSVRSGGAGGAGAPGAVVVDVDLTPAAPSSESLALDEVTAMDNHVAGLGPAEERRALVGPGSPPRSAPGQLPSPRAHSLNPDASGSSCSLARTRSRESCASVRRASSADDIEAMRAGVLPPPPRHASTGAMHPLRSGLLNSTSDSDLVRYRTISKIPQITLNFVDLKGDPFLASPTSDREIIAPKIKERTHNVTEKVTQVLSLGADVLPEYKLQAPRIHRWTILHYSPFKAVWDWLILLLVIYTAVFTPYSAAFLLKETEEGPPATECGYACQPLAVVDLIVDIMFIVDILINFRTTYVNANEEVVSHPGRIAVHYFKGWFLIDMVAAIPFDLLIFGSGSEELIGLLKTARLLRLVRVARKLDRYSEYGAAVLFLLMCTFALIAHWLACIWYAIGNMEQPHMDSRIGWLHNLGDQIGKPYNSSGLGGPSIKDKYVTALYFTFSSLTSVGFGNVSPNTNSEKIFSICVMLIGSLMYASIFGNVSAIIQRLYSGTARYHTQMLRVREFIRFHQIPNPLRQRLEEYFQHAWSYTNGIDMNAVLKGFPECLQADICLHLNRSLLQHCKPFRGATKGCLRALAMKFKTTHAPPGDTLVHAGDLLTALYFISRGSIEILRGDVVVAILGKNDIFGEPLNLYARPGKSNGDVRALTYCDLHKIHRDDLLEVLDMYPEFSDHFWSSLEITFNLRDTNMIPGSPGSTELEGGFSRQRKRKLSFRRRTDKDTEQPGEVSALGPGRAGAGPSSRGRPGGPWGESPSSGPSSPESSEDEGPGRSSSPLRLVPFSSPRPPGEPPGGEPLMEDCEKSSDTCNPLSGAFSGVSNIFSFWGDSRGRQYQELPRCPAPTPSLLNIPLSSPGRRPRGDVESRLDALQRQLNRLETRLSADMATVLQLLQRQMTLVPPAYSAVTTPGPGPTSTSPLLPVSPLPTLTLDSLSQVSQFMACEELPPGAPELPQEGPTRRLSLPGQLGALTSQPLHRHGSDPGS

SMILES	MIC (Cryptococcus neoformans [1])	MIC (Aspergillus fumigatus)	MIC (Candida albicans [2])	Ratio (Candida albicans [3])	MIC (Nakaseomyces glabratus [6])	MIC (Candida albicans [8])	Ratio (Candida albicans [9])	Ratio (Candida albicans [10])	MIC (Candida albicans [11])	MIC (Candida albicans [12])	MIC (Candida albicans [13])	MIC (Candida albicans [14])	MIC (Candida albicans [15])	MIC (Candida parapsilosis [18])	solubility [20]	also measured
C[C@@H](N1CCn2cc(-c3ccccc3)nc2C1)[C@](O)(Cn1cncn1)c1ccc(F)cc1F	0.0312 µg/mL (≈ 0.0694 µM)	16 µg/mL (≈ 35.5 µM)	> 32 µg/mL	16	0.0312 µg/mL (≈ 0.0694 µM)	> 32 µg/mL	16	16	0.5 µg/mL (≈ 1.11 µM)	0.125 µg/mL (≈ 0.277 µM)	0.0625 µg/mL (≈ 0.139 µM)	0.0625 µg/mL (≈ 0.139 µM)	> 32 µg/mL	0.0625 µg/mL (≈ 0.139 µM)		Ratio (Cryptococcus neoformans [4]): 2; Ratio (Nakaseomyces glabratus [5]): 2; Ratio (Candida parapsilosis [7]): 2; Ratio (Nakaseomyces glabratus [16]): 2; Ratio (Cryptococcus neoformans [17]): 2; Ratio (Candida parapsilosis [19]): 2
C[C@@H](N1CCn2nc(-c3ccccc3)nc2C1)[C@](O)(Cn1cncn1)c1ccc(F)cc1F	0.125 µg/mL (≈ 0.277 µM)	32 µg/mL (≈ 70.9 µM)	> 32 µg/mL	16	0.125 µg/mL (≈ 0.277 µM)	> 32 µg/mL	16	16	0.5 µg/mL (≈ 1.11 µM)	0.0625 µg/mL (≈ 0.138 µM)	0.0625 µg/mL (≈ 0.138 µM)	0.125 µg/mL (≈ 0.277 µM)	> 32 µg/mL	0.125 µg/mL (≈ 0.277 µM)	316 µg/mL (≈ 700 µM)	solubility [21]: 97 µg/mL (≈ 215 µM)
C[C@@H](N1CCn2nc(-c3ccc(C#N)nc3)nc2C1)[C@](O)(Cn1cncn1)c1ccc(F)cc1F	0.0078 µg/mL (≈ 0.0163 µM)	1 µg/mL (≈ 2.09 µM)	8 µg/mL (≈ 16.8 µM)		0.0078 µg/mL (≈ 0.0163 µM)	> 16 µg/mL			0.0625 µg/mL (≈ 0.131 µM)	≤ 0.0312 µg/mL	0.0156 µg/mL (≈ 0.0327 µM)	0.0156 µg/mL (≈ 0.0327 µM)	> 16 µg/mL	0.0156 µg/mL (≈ 0.0327 µM)	44 µg/mL (≈ 92.2 µM)	Tmax [22]: 1.75 h; Survival (Candida albicans [23]): 2 days; Survival (Candida albicans [24]): 18.1 days; Survival (Candida albicans [25]): 14.1 days; Survival (Candida albicans [26]): 1.7 days; Survival (Candida albicans [27]): 8 days; Cmax [28]: 1420 ng/mL; clearance [29]: 22.7 mL/min/kg; Survival (Candida albicans [30]): 8.3 days; IC50 [31]: > 40 µM; Survival (Candida albicans [32]): 3.6 days; AUC(0-inf) [33]: 7910 ng·h/mL; half-life at 0.1 µM [34]: 7.17 h; AUC(0-inf) [35]: 2240 ng·h/mL; half-life [36]: 1.2 h; bioavailability [37]: 105%; microsomal CLint at 0.1 µM [38]: 5 µL/min/mg; half-life [39]: 3.63 h; Survival (Candida albicans [40]): 12.3 days
